≈ marks a conversion by molar mass, not a printed value.
Tests used:
Pseudomonas aeruginosa [1] = test: Antibacterial activity against Pseudomonas aeruginosa clinical isolate after 18 to 24 hrs; type: functional
[2] = target: T1, UDP-3-O-acyl-N-acetylglucosamine deacetylase (Pseudomonas aeruginosa (strain ATCC 15692 / PAO1 / 1C / PRS 101 / LMG12228), UniProt P47205); test: Inhibition of Pseudomonas aeruginosa LpxC using UDP-3-O-(R-hydroxydecanoyl)-N-acetylglucosamine as substrate preincubated for 30 mins followed by substrate addition measured after 20 mins by LC-MS/MS analysis
T1 sequence (P47205 whole entry): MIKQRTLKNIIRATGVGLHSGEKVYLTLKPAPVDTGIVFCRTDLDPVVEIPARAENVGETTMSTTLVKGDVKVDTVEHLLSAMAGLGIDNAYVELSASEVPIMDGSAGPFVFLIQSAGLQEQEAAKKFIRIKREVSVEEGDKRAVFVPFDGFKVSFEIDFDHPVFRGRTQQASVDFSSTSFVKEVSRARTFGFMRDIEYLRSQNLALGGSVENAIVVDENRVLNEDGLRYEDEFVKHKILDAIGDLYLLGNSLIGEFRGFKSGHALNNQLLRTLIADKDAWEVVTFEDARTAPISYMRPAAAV

Pseudomonas aeruginosa [3] = test: Antibacterial activity against Pseudomonas aeruginosa PAO1 K767 after 18 to 24 hrs; type: functional
Method in brief: (§1)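 Broth MIC per CLSI guidelines in cation-adjusted Mueller Hinton broth. Compounds were dissolved and serially diluted in DMSO (carbapenems in water) before addition to plates. Incubation was at 37 °C for 18−24 h. MIC is the lowest concentration preventing visible growth. MIC50/MIC90 are the concentrations inhibiting 50% or 90% of isolates tested.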

Pseudomonas aeruginosa [4] = test: Antibacterial activity against mexAB-oprM deficient Pseudomonas aeruginosa K1119 after 18 to 24 hrs; type: functional; method in brief: as §1
Pseudomonas aeruginosa [5] = test: Antibacterial activity against hypersusceptible Pseudomonas aeruginosa Z61 after 18 to 24 hrs; type: functional; method in brief: as §1
[6] = Cytotoxicity against human K562 cells assessed as reduction in cell viability after 72 hrs by WST1 assay; type: cell-based
Method in brief: (§2)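 Cells were grown and assayed in medium with 10% heat-inactivated FBS and exposed to compound for 72 h. Metabolic activity was read as WST-1 cleavage to formazan at A450, with puromycin as positive control. CC50 (50% reduction in viability) was calculated from dose-response curves.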

[7] = Solubility of the compound at pH 6.8 by high throughput screening assay; type: physicochemical; conditions: buffer, read-out: solubility
[8] = Cytotoxicity against human HepG2 cells assessed as reduction in cell viability after 72 hrs by WST1 assay; type: cell-based; method in brief: as §2
Alcaligenes = test: Antibacterial activity against Alcaligenes xylosus NB56002 after 18 to 24 hrs; type: functional; method in brief: as §1
Klebsiella oxytoca = test: Antibacterial activity against Klebsiella oxytoca NB30007 after 18 to 24 hrs; type: functional; method in brief: as §1
Proteus mirabilis = test: Antibacterial activity against Proteus mirabilis NB32022 after 18 to 24 hrs; type: functional; method in brief: as §1
Klebsiella aerogenes = test: Antibacterial activity against Enterobacter aerogenes NB24004 after 18 to 24 hrs; type: functional; method in brief: as §1
[9] = tested on: Stenotrophomonas maltophilia; test: Antibacterial activity against Stenotrophomonas maltophilia NB55011 after 18 to 24 hrs; type: functional; method in brief: as §1
Acinetobacter baumannii = test: Antibacterial activity against Acinetobacter baumannii NB48015 after 18 to 24 hrs; type: functional; method in brief: as §1
Burkholderia cepacia = test: Antibacterial activity against Burkholderia cepacia NB49016 after 18 to 24 hrs; type: functional; method in brief: as §1

Row | IC50 [2] | MIC (Pseudomonas aeruginosa [3]) | MIC (Pseudomonas aeruginosa [4]) | MIC (Pseudomonas aeruginosa [5]) | Compound | MIC50 (Pseudomonas aeruginosa [1]) | MIC90 (Pseudomonas aeruginosa [1]) | further results
1 | – | – | – | – | NC[C@H]1O[C@H](O[C@H]2[C@H](O)[C@@H](O[C@H]3O[C@H](CO)[C@@H](O)[C@H](N)[C@H]3O)[C@H](N)C[C@@H]2N)[C@H](N)C[C@@H]1O [TOBRAMYCIN] | 2 µg/mL (≈ 4.28 µM) | > 128 µg/mL | –
2 | 342 nM | > 128 µg/mL | > 128 µg/mL | > 128 µg/mL | C[C@@H](N)[C@H](NC(=O)COc1ccc(N2CCCC2=O)cc1)C(=O)NO | – | – | –
3 | 1640 nM | > 128 µg/mL | 16 µg/mL (≈ 49.6 µM) | 32 µg/mL (≈ 99.3 µM) | C[C@@H](N)[C@H](NC(=O)c1ccc(N2CCOCC2)cc1)C(=O)NO | – | – | –
4 | – | – | – | – | C[C@@H](O)[C@H]1C(=O)N2C(C(=O)O)=C(S[C@@H]3CN[C@H](CNS(N)(=O)=O)C3)[C@H](C)[C@H]12 [DORIPENEM] | 1 µg/mL (≈ 2.38 µM) | 32 µg/mL (≈ 76.1 µM) | –
5 | – | – | – | – | C[C@@H](O)[C@H]1C(=O)N2C(C(=O)O)=C(S[C@@H]3CN[C@H](C(=O)N(C)C)C3)[C@H](C)[C@H]12 [MEROPENEM] | 2 µg/mL (≈ 5.22 µM) | 32 µg/mL (≈ 83.4 µM) | –
6 | 19.7 nM | 2 µg/mL (≈ 6.55 µM) | 0.25 µg/mL (≈ 0.819 µM) | 0.5 µg/mL (≈ 1.64 µM) | CC#CCOc1ccc(C(=O)N[C@H](C(=O)NO)[C@@H](C)N)cc1 | – | – | CC50 at 72 h [6]: > 419 µM; solubility [7]: 295 µg/mL (≈ 966 µM); CC50 at 72 h [8]: > 419 µM
7 | – | – | – | – | CC1(C)S[C@@H]2[C@H](NC(=O)[C@H](C(=O)O)c3ccsc3)C(=O)N2[C@H]1C(=O)O [TICARCILLIN] | 128 µg/mL (≈ 333 µM) | > 128 µg/mL | –
8 | – | – | – | – | NCC[C@H](O)C(=O)N[C@@H]1C[C@H](N)[C@@H](O[C@H]2O[C@H](CN)[C@@H](O)[C@H](O)[C@H]2O)[C@H](O)[C@H]1O[C@H]1O[C@H](CO)[C@@H](O)[C@H](N)[C@H]1O [AMIKACIN] | 16 µg/mL (≈ 27.3 µM) | > 128 µg/mL | –
9 | 16.4 nM | 1 µg/mL (≈ 3.28 µM) | 0.5 µg/mL (≈ 1.64 µM) | 1 µg/mL (≈ 3.28 µM) | CC#CCOc1ccc(C(=O)N[C@H](C(=O)NO)[C@H](C)N)cc1 | – | – | –
10 | – | 16 µg/mL (≈ 50.1 µM) | 2 µg/mL (≈ 6.26 µM) | 4 µg/mL (≈ 12.5 µM) | CC#CCOc1ccc(C(=O)N[C@@H](C(=O)NO)C(C)(C)N)cc1 | – | – | –
11 | – | – | – | – | O=C(O)c1cn(C2CC2)c2cc(N3CCNCC3)c(F)cc2c1=O [CIPROFLOXACIN] | – | – | MIC (Alcaligenes): 2 µg/mL (≈ 6.04 µM); MIC (Klebsiella oxytoca): ≤ 0.03 µg/mL; MIC (Proteus mirabilis): ≤ 0.03 µg/mL; MIC (Klebsiella aerogenes): > 16 µg/mL; MIC [9]: 0.5 µg/mL (≈ 1.51 µM); MIC (Acinetobacter baumannii): 0.5 µg/mL (≈ 1.51 µM); MIC (Burkholderia cepacia): 0.5 µg/mL (≈ 1.51 µM)
12 | – | 2 µg/mL (≈ 6.26 µM) | 0.25 µg/mL (≈ 0.783 µM) | 0.25 µg/mL (≈ 0.783 µM) | CC#CCOc1ccc(C(=O)NC(C(=O)NO)C(C)(C)N)cc1 (racemic) | – | – | –
13 | 1 nM | 128 µg/mL (≈ 320 µM) | 1 µg/mL (≈ 2.5 µM) | 32 µg/mL (≈ 80.1 µM) | CCc1ccc(-c2ccc(C(=O)N[C@H](C(=O)NO)[C@@H](C)NCC(=O)O)cc2)cc1 | – | – | –
14 | 37.5 nM | 8 µg/mL (≈ 27.3 µM) | 0.5 µg/mL (≈ 1.7 µM) | 1 µg/mL (≈ 3.41 µM) | CCCCc1ccc(C(=O)N[C@H](C(=O)NO)[C@@H](C)N)cc1 | – | – | CC50 at 72 h [6]: 42.3 µM; solubility [7]: > 293 µg/mL; CC50 at 72 h [8]: 125 µM

— ChEMBL document CHEMBL4028845, “Design, Synthesis, and Properties of a Potent Inhibitor of Pseudomonas aeruginosa Deacetylase LpxC” (J Med Chem, 2017)
